Data set [1] in a line: Ratio IC50 for PDE4 activity in human whole blood to IC50 for PDE4. It counts as tissue-based. The gist of the method:
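Ratio of two IC50s. The numerator is from human whole blood stimulated with LPS, read as inhibition of TNF-α release. The denominator (PDE4QT) is the mean of the IC50s on the PDE4A, B and D catalytic domains. These were expressed as GST constructs in Sf9 cells by baculovirus. Each IC50 is the average of at least two experiments.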

The target of data set [2] is 3',5'-cyclic-AMP phosphodiesterase 4A (Homo sapiens, UniProt P27815). Nature of the data set: Inhibition of PDE4A. Particulars: pooled result: one value given for 3 cell lines, strains, targets or settings. The gist of the method: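 Catalytic domains of PDE4A, B and D expressed as GST constructs in SF9 cells (baculovirus). IC50s are averages of at least two experiments.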

In a further data set the target is Phosphodiesterase 4 (Homo sapiens, UniProt P27815+Q08499+Q07343+Q08493). Nature of the data set: Inhibition of PDE4 activity in human whole blood assessed as inhibition of LPS-induced TNF-alpha release.
Data set [3] can be described thus: (§1) Oral bioavailability in Sprague-Dawley rat at 10 mg/kg. In kind it is ADME, organism-based. Particulars: Sprague-Dawley, in vivo.
The nature of data set [4]: (§2) Half life in Sprague-Dawley rat at 10 mg/kg, po and 5 mg/kg, iv. It counts as ADME, organism-based. Particulars: Sprague-Dawley, in vivo.
Data set [5] concerns Rattus norvegicus. The data set is described as §1. It counts as ADME, organism-based. Particulars: in vivo.
Data set [6] relates to Rattus norvegicus. The description is as §2. In kind it is ADME, organism-based. Particulars: in vivo.
Data set [7] concerns Rattus norvegicus. In words: Cognitive enhancing effect in Lister rat assessed as recognition of novel object at 0.01 mg/kg, po pretreated 90 mins before sample phase by novel object recognition test. The arrangement: dose 0.01 mg/kg. In kind it is functional, organism-based. The gist of the method:
(§3)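 Novel object recognition in rats. Oral dosing in 0.5% methocel 90 min before the sample trial, which ended at 25 s of exploration or 3 min. Choice trial followed with a familiar and a novel object. d2 score = (novel − familiar)/total exploration. n = 21–24; Newman–Keuls test.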

Data set [8] has as its system Rattus norvegicus. Nature of the data set: Cognitive enhancing effect in Lister rat assessed as recognition of novel object at 0.1 mg/kg, po pretreated 90 mins before sample phase by novel object recognition test. In kind it is functional, organism-based. The arrangement: dose 0.1 mg/kg. The gist of the method: as §3
Data set [9] is described as follows: Drug level in rat plasma at 0.1 mg/kg, po measured 90 mins post dose. In kind it is ADME, organism-based. The arrangement: dose 0.1 mg/kg, route oral.
Data set [10] can be described thus: Drug level in rat brain at 0.1 mg/kg, po measured 90 mins post dose. In kind it is ADME, organism-based. Particulars: read-out: Drug uptake. The arrangement: dose 0.1 mg/kg, route oral.
Data set [11] can be described thus: Drug level in rat plasma at 0.5 mg/kg, po measured 90 mins post dose. It counts as ADME, organism-based. Also on record: dose 0.5 mg/kg, route oral.
Data set [12] is described as follows: Drug level in rat brain at 0.5 mg/kg, po measured 90 mins post dose. It counts as ADME, organism-based. The arrangement: dose 0.5 mg/kg, route oral. Particulars: read-out: Drug uptake.
A short description of data set [13]: Drug level in rat plasma at 1 mg/kg, po measured 90 mins post dose. In kind it is ADME, organism-based. Also on record: dose 1 mg/kg, route oral.
The nature of data set [14]: Drug level in rat brain at 1 mg/kg, po measured 90 mins post dose. In kind it is ADME, organism-based. The arrangement: dose 1 mg/kg, route oral. Particulars: read-out: Drug uptake.
Data set [15] in a line: Drug level in rat plasma at 5 mg/kg, po measured 90 mins post dose. It counts as ADME, organism-based. The arrangement: dose 5 mg/kg, route oral.
The nature of data set [16]: Drug level in rat brain at 5 mg/kg, po measured 90 mins post dose. The arrangement: dose 5 mg/kg, route oral. Particulars: read-out: Drug uptake. In kind it is ADME, organism-based.
Data set [17] in a line: Drug level in rat plasma at 10 mg/kg, po measured 90 mins post dose. It counts as ADME, organism-based. The arrangement: dose 10 mg/kg, route oral.
Data set [18] in a line: Drug level in rat brain at 10 mg/kg, po measured 90 mins post dose. Particulars: read-out: Drug uptake. The arrangement: dose 10 mg/kg, route oral. In kind it is ADME, organism-based.

As a reminder, the IC50 is the concentration at which inhibition is half-maximal. As usually defined, the bioavailability is dose-corrected exposure relative to a reference, in per cent. A higher bioavailability goes with good availability. By half-life is commonly meant the time needed for the level to fall by half in the phase considered. Lower therefore signals rapid decline.

Structures are written as SMILES. Active and inactive are the calls of the source.

Chain of 3',5'-cyclic-AMP phosphodiesterase 4A (P27815 whole entry, the tested form may be a part): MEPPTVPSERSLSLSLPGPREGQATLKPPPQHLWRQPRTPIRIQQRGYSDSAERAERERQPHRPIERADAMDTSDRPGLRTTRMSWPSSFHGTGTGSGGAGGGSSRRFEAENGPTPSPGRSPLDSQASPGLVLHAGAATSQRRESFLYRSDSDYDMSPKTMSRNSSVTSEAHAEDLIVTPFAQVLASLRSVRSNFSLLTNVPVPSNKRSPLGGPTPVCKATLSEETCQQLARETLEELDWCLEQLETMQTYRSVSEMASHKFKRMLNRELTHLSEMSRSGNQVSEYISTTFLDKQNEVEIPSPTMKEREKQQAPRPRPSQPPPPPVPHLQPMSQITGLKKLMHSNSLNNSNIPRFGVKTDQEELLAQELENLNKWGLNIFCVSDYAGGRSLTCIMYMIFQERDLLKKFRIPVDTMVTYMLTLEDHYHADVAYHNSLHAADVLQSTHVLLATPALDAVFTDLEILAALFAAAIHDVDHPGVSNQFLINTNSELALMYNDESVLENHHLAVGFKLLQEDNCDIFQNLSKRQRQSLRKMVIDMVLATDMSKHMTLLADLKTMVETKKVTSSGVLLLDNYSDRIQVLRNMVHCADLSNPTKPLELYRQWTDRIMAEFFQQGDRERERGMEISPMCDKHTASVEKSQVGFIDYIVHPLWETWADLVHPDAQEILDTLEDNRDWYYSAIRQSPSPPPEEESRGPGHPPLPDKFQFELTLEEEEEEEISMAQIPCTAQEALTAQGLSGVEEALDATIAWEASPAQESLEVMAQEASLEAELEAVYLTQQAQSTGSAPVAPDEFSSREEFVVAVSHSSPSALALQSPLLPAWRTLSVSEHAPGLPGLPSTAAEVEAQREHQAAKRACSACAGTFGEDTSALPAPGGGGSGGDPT

As for `O=C(NCC(F)(F)F)c1cn(-c2cccc(-c3ccc(C4CC4C(=O)O)cc3)c2)c2ncccc2c1=O` (racemic), the Ratio IC50 in data set [1] was 1080. The IC50 in data set [2] was found to be 0.51 nM; at Phosphodiesterase 4, 510 nM. In addition, the bioavailability in [3] came out at 25%. In addition, in data set [4], the half-life is 3.2 h.
With `CC1(NC(=O)c2cn(-c3cccc(-c4ccc(C5CC5C(=O)O)cc4)c3)c3ncccc3c2=O)CC1` (racemic), the Ratio IC50 in data set [1] worked out at 482. In addition, the figures for the IC50 (in [2]; at Phosphodiesterase 4) were 0.58 nM and 280 nM, respectively. Also, the bioavailability in data set [3] was 58%. In data set [4], this compound had a half-life of 4.1 h.
On to `CC(C)(C)NC(=O)c1cn(-c2cccc(-c3ccc(C4CC4C(=O)O)cc3)c2)c2ncccc2c1=O` (racemic), for which the Ratio IC50 in data set [1] is above 1140. Further, the values for the 50% inhibitory concentration (IC50) (in [2]; on Phosphodiesterase 4) were 32 nM and above 40000 nM, respectively.
The matching figures for `O=C(NCC1CC1)c1cn(-c2cccc(-c3ccc(C4CC4C(=O)O)cc3)c2)c2ncccc2c1=O` (racemic): 571, 0.35 nM and 200 nM.
As for `O=C(NC1CC1)c1cn(-c2cccc(-c3ccc(C4CC4C(=O)O)cc3)c2)c2ncccc2c1=O` (racemic) [listing 1 of 2 here], the half-inhibitory concentration (IC50) was found to be 0.57 nM in data set [2] and 300 nM at Phosphodiesterase 4. Besides, the F in the data set on Rattus norvegicus [5] was found to be 78%. In the data set on Rattus norvegicus [6], this compound yielded a t1/2 of 1.7 h.
For `O=C(NC1(O)CC1)c1cn(-c2cccc(-c3ccc(C4CC4C(=O)O)cc3)c2)c2ncccc2c1=O` (racemic), the Ratio IC50 in data set [1] stood at 376. The IC50 in [2] is 17 nM; on Phosphodiesterase 4, 6400 nM.
Turning to `CC(C)(Cc1ccc(-c2cccc(-n3cc(C(=O)NC4CC4)c(=O)c4cccnc43)c2)cc1)C(=O)O`, the Ratio IC50 in [1] is 693. The IC50 turned out to be 0.88 nM in data set [2] and 610 nM at Phosphodiesterase 4. This compound had a bioavailability in data set [3] of 30%. The same compound gave a half-life in data set [4] of 6.1 h.
`O=C(NC1CC1)c1cn(-c2cccc(-c3ccc([C@@H]4C[C@H]4C(=O)O)c(F)c3)c2)c2ncccc2c1=O`: the Ratio IC50 in data set [1] turned out to be 1040. The result with Rattus norvegicus [7] and in the data set with Rattus norvegicus [8] was Active.
Regarding `O=C(NC1CC1)c1cn(-c2cccc(-c3ccccc3C3CC3C(=O)O)c2)c2ncccc2c1=O` (racemic), the Ratio IC50 in data set [1] was 282. In addition, the IC50 came to 4.6 nM in data set [2] and 1300 nM on Phosphodiesterase 4. The same compound registered a bioavailability in [3] of 35%. Further, the half-life in data set [4] is 4.7 h.
For `O=C(NC1CC1)c1cn(-c2cccc(-c3cccc(C4CC4C(=O)O)c3)c2)c2ncccc2c1=O` (racemic), in [1], the Ratio IC50 worked out at 203. For the same compound, the IC50 in [2] came to 0.54 nM; at Phosphodiesterase 4 it was 110 nM. The compound also gave a bioavailability in data set [3] of 100%. In [4], this compound showed a half-life of 1 h.
In the case of `O=C(NC1CC1)c1cn(-c2cccc(-c3ccc([C@H]4C[C@@H]4C(=O)O)cc3)c2)c2ncccc2c1=O`, the Ratio IC50 in [1] was 350. Also, the IC50 in data set [2] came out at 0.66 nM; at Phosphodiesterase 4, 230 nM.
As to `O=C(NC1CC1)c1cn(-c2cccc(-c3ccc([C@H]4C[C@@H]4C(=O)O)c(F)c3)c2)c2ncccc2c1=O`, in [1], the Ratio IC50 came out at 330. Besides, the IC50 in data set [2] is 0.46 nM; at Phosphodiesterase 4, 150 nM.
In the case of `O=C(NC1CC1)c1cn(-c2cccc(-c3ccc([C@@H]4C[C@H]4C(=O)[O-])c(F)c3)c2)c2ncccc2c1=O.[Na+]`, the concentration at 1.5 h in data set [9] amounted to 590 nM; in data set [10], 12 nM; in data set [11] it was 1340 nM; in data set [12], 47 nM; in data set [13], 3410 nM; in [14], 110 nM. Besides, the concentration at 1.5 h in data set [15] stood at 8190 nM; in data set [16] it was 290 nM; in data set [17], 18800 nM; in [18], 590 nM.
As to `O=C(NC1CC1)c1cn(-c2cccc(-c3ccc(C4CC4C(=O)O)cc3)c2)c2ncccc2c1=O` (cis isomer) [listing 1 of 2 here], the Ratio IC50 in [1] is 100.
Regarding `O=C(NC1CC1)c1cn(-c2cccc(-c3ccc(C4CC4c4nnn[nH]4)cc3)c2)c2ncccc2c1=O` (racemic), the Ratio IC50 in [1] was above 9090. The IC50 is 0.55 nM in data set [2] and above 5000 nM on Phosphodiesterase 4. In data set [3], the bioavailability was found to be 5%. Further, the half-life in data set [4] is 2.4 h.
The matching figures for `O=C(NC1CCC1)c1cn(-c2cccc(-c3ccc(C4CC4C(=O)O)cc3)c2)c2ncccc2c1=O` (racemic): 432, 0.52 nM, 220 nM, 20% and 2.4 h.
Turning to `CC(C)(c1cc(-c2cccc(-c3ccc(C4CC4C(=O)O)cc3)c2)c2ncccc2c1)S(C)(=O)=O` (single isomer, unassigned; enantiomer B), the 50% inhibitory concentration (IC50) was determined as 0.32 nM in data set [2] and 600 nM at Phosphodiesterase 4.
In the case of `O=C(NC1CC1)c1cn(-c2cccc(-c3ccc(C4CC4C(=O)O)cc3)c2)c2ncccc2c1=O` (cis isomer) [listing 2 of 2 here], the concentration for half-maximal inhibition (IC50) in [2] was 1.6 nM; on Phosphodiesterase 4, 160 nM. In the data set on Rattus norvegicus [5], this compound came in with an F of 30%. This compound also had a t1/2 in the data set on Rattus norvegicus [6] of 3.9 h.
In the case of `CC(C)(CC(=O)O)c1ccc(-c2cccc(-n3cc(C(=O)NC4CC4)c(=O)c4cccnc43)c2)cc1`, in data set [1], the Ratio IC50 is 88. Besides, the IC50 in data set [2] was 0.85 nM; on Phosphodiesterase 4, 75 nM. Also, in data set [3], the bioavailability was 62%. For the same compound, the half-life in data set [4] is 5.1 h.
For the compound `CC(C)(c1cc(-c2cccc(-c3ccc(C4CC4C(=O)O)cc3)c2)c2ncccc2c1)S(C)(=O)=O` (single isomer, unassigned; enantiomer A), the results for the IC50 (in data set [2]; at Phosphodiesterase 4) were 0.54 nM and 1400 nM, respectively.
Turning to `O=C(NC1CC1)c1cn(-c2cccc(-c3ccc([C@@H]4C[C@H]4C(=O)O)cc3)c2)c2ncccc2c1=O`, the Ratio IC50 in data set [1] came out at 1000. For the same compound, the IC50 in [2] amounted to 1 nM; at Phosphodiesterase 4, 1000 nM.
Regarding `O=C(NC1CC1)c1cn(-c2cccc(-c3ccc(C4CC4C(=O)O)cc3)c2)c2ncccc2c1=O` (racemic) [listing 2 of 2 here], the Ratio IC50 in [1] stood at 526.

(Values after ChEMBL document CHEMBL1799977, “Discovery of MK-0952, a selective PDE4 inhibitor for the treatment of long-term memory loss and mild cognitive impairment” (Bioorg Med Chem Lett, 2010).)
